# Data published in ChEMBL document CHEMBL3751743, “Synthesis and anti-cancer screening of novel heterocyclic-(2H)-1,2,3-triazoles as potential anti-cancer agents” (Medchemcomm, 2015).
# Legend:
# [1] = Cytotoxicity against human SW620 cells after 48 hrs by SRB assay; type: functional; details: SW-620, 48 h
# Procedure, shortened: (§1)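 NCI-60 five-dose screen: compounds dissolved in DMSO/H2O, tested at five 10-fold dilutions (10^-4 to 10^-8 M) for 48 h. Growth measured by sulforhodamine B optical density at time zero and after 48 h drug or vehicle exposure. Percentage growth calculated relative to control. GI50 is the molar concentration giving 50% reduction in net cell growth versus day-0 cell numbers.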
# MCF7 = experiment: Cytotoxicity against human MCF7 cells after 48 hrs by SRB assay; type: functional; details: MCF7, 48 h; procedure, shortened: as §1
# SK-MEL-5 = experiment: Cytotoxicity against human SK-MEL-5 cells after 48 hrs by SRB assay; type: functional; details: SK-MEL-5, 48 h; procedure, shortened: as §1
# [2] = Cytotoxicity against human HCT116 cells after 48 hrs by SRB assay; type: functional; details: HCT-116, 48 h; procedure, shortened: as §1
# [3] = Cytotoxicity against human HCT15 cells after 48 hrs by SRB assay; type: functional; details: HCT-15, 48 h; procedure, shortened: as §1
# NCI-H522 = experiment: Cytotoxicity against human NCI-H522 cells after 48 hrs by SRB assay; type: functional; details: NCI-H522, 48 h; procedure, shortened: as §1
# [4] = Cytotoxicity against human UO31 cells after 48 hrs by SRB assay; type: functional; details: UO-31, 48 h
# Procedure, shortened: (§2)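 NCI-60 five-dose screen. Compounds dissolved in DMSO/H2O and tested at five 10-fold dilutions (10^-4 to 10^-8 M) for 48 h. Growth read by sulforhodamine B optical density at time zero and after 48 h of exposure to compound or vehicle. Percent growth calculated against control. GI50 is the molar concentration giving 50% reduction in net cell growth relative to cell number on day 0.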
# [5] = Cytotoxicity against human OVCAR4 cells after 48 hrs by SRB assay; type: functional; details: OVCAR-4, 48 h; procedure, shortened: as §1
# [6] = Cytotoxicity against human HCC2998 cells after 48 hrs by SRB assay; type: functional; details: HCC 2998, 48 h; procedure, shortened: as §1
# [7] = Cytotoxicity against human HL-60(TB) cells after 48 hrs by SRB assay; type: functional; details: HL-60, 48 h; procedure, shortened: as §1
# [8] = Cytotoxicity against human SF268 cells after 48 hrs by SRB assay; type: functional; details: SF-268, 48 h; procedure, shortened: as §1
# U-251 = experiment: Cytotoxicity against human U251 cells after 48 hrs by SRB assay; type: functional; details: U-251, 48 h; procedure, shortened: as §2
# A498 = experiment: Cytotoxicity against human A498 cells after 48 hrs by SRB assay; type: functional; details: A498, 48 h; procedure, shortened: as §1
# KM12 = experiment: Cytotoxicity against human KM12 cells after 48 hrs by SRB assay; type: functional; details: KM12, 48 h; procedure, shortened: as §1
# SN12C = experiment: Cytotoxicity against human SN12C cells after 48 hrs by SRB assay; type: functional; procedure, shortened: as §1
# [9] = Cytotoxicity against human TK10 cells after 48 hrs by SRB assay; type: functional; details: TK-10, 48 h; procedure, shortened: as §2
# [10] = Cytotoxicity against human DU145 cells after 48 hrs by SRB assay; type: functional; details: DU-145, 48 h; procedure, shortened: as §1
# NCI-H23 = experiment: Cytotoxicity against human NCI-H23 cells after 48 hrs by SRB assay; type: functional; details: NCI-H23, 48 h; procedure, shortened: as §1
# [11] = Cytotoxicity against human RXF393 cells after 48 hrs by SRB assay; type: functional; details: RXF 393, 48 h; procedure, shortened: as §1
# [12] = Cytotoxicity against human UACC257 cells after 48 hrs by SRB assay; type: functional; details: UACC-257, 48 h; procedure, shortened: as §2
# K562 = experiment: Cytotoxicity against human K562 cells after 48 hrs by SRB assay; type: functional; details: K562, 48 h; procedure, shortened: as §1
# [13] = Cytotoxicity against human NCI-ADR-RES cells after 48 hrs by SRB assay; type: functional; procedure, shortened: as §1
# ACHN = experiment: Cytotoxicity against human ACHN cells after 48 hrs by SRB assay; type: functional; procedure, shortened: as §1
# SK-MEL-28 = experiment: Cytotoxicity against human SK-MEL-28 cells after 48 hrs by SRB assay; type: functional; details: SK-MEL-28, 48 h; procedure, shortened: as §1
# MDA-MB-435 = experiment: Cytotoxicity against human MDA-MB-435 cells after 48 hrs by SRB assay; type: functional; details: MDA-MB-435, 48 h; procedure, shortened: as §1
# Tubulin = Tubulin (Sus scrofa, UniProt P02554+P02550); experiment: Inhibition of porcine brain tubulin polymerization by spectrophotometric analysis
# Procedure, shortened: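 Tubulin at 4 mg/mL in cold 80 mM PIPES pH 6.9 with 2 mM MgCl2, 0.5 mM EGTA, GTP and 10% glycerol. Compound (added as 10x stock in 50% DMSO) or DMSO was preincubated 2 min at 37 °C in a prewarmed plate. Cold tubulin was then added, and polymerization at 37 °C was followed by A340 over time. Dose-response, mean ± s.d., n=3.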
# HT-29 = experiment: Cytotoxicity against human HT-29 cells after 48 hrs by SRB assay; type: functional; details: HT-29, 48 h; procedure, shortened: as §1
# [14] = Cytotoxicity against human COLO205 cells after 48 hrs by SRB assay; type: functional; details: COLO 205, 48 h; procedure, shortened: as §1
# [15] = Cytotoxicity against human RPMI8226 cells after 48 hrs by SRB assay; type: functional; details: RPMI-8226, 48 h; procedure, shortened: as §1
# [16] = Cytotoxicity against human LOXIMVI cells after 48 hrs by SRB assay; type: functional; details: LOX IMVI; procedure, shortened: as §1
# [17] = Cytotoxicity against human SKOV3 cells after 48 hrs by SRB assay; type: functional; details: SK-OV-3, 48 h; procedure, shortened: as §1
# SK-MEL-2 = experiment: Cytotoxicity against human SK-MEL-2 cells after 48 hrs by SRB assay; type: functional; details: SK-MEL-2, 48 h; procedure, shortened: as §1
# [18] = Cytotoxicity against human Hs 578T cells after 48 hrs by SRB assay; type: functional; procedure, shortened: as §1
# [19] = Cytotoxicity against human OVCAR8 cells after 48 hrs by SRB assay; type: functional; details: OVCAR-8, 48 h; procedure, shortened: as §1
# 786-0 = experiment: Cytotoxicity against human 786-0 cells after 48 hrs by SRB assay; type: functional; details: 786-0, 48 h; procedure, shortened: as §1
# [20] = Cytotoxicity against human PC3 cells after 48 hrs by SRB assay; type: functional; details: PC-3, 48 h; procedure, shortened: as §1
# [21] = Cytotoxicity against human MOLT4 cells after 48 hrs by SRB assay; type: functional; details: MOLT-4, 48 h; procedure, shortened: as §1
# M14 = experiment: Cytotoxicity against human M14 cells after 48 hrs by SRB assay; type: functional; details: M14, 48 h; procedure, shortened: as §1
# NCI-H226 = experiment: Cytotoxicity against human NCI-H226 cells after 48 hrs by SRB assay; type: functional; details: NCI-H226, 48 h; procedure, shortened: as §1
# T47D = experiment: Cytotoxicity against human T47D cells after 48 hrs by SRB assay; type: functional; procedure, shortened: as §2
# [22] = Cytotoxicity against human OVCAR3 cells after 48 hrs by SRB assay; type: functional; details: OVCAR-3, 48 h; procedure, shortened: as §1
# SR = experiment: Cytotoxicity against human SR cells after 48 hrs by SRB assay; type: functional; procedure, shortened: as §1
# [23] = Cytotoxicity against human SF539 cells after 48 hrs by SRB assay; type: functional; details: SF-539, 48 h; procedure, shortened: as §1
# [24] = Cytotoxicity against human OVCAR5 cells after 48 hrs by SRB assay; type: functional; details: OVCAR-5, 48 h; procedure, shortened: as §1
# MDA-MB-468 = experiment: Cytotoxicity against human MDA-MB-468 cells after 48 hrs by SRB assay; type: functional; details: MDA-MB-468, 48 h; procedure, shortened: as §1
# MDA-MB-231 = experiment: Cytotoxicity against human MDA-MB-231 cells after 48 hrs by SRB assay; type: functional; details: MDA-MB-231, 48 h; procedure, shortened: as §1
# CCRF-CEM = experiment: Cytotoxicity against human CCRF-CEM cells after 48 hrs by SRB assay; type: functional; procedure, shortened: as §1
# [25] = Cytotoxicity against human SNB75 cells after 48 hrs by SRB assay; type: functional; details: SNB-75, 48 h; procedure, shortened: as §1
# NCI-H460 = experiment: Cytotoxicity against human NCI-H460 cells after 48 hrs by SRB assay; type: functional; details: NCI-H460, 48 h; procedure, shortened: as §1
# [26] = Cytotoxicity against human BT549 cells after 48 hrs by SRB assay; type: functional; details: BT-549, 48 h; procedure, shortened: as §1
# [27] = Cytotoxicity against human SF295 cells after 48 hrs by SRB assay; type: functional; details: SF-295, 48 h; procedure, shortened: as §1
# [28] = Cytotoxicity against human Caki1 cells after 48 hrs by SRB assay; type: functional; details: CAKI-1, 48 h; procedure, shortened: as §1
# [29] = Cytotoxicity against human UACC62 cells after 48 hrs by SRB assay; type: functional; details: UACC-62, 48 h; procedure, shortened: as §2
# A549 = experiment: Cytotoxicity against human A549 cells after 48 hrs by SRB assay; type: functional; details: A549, 48 h; procedure, shortened: as §1
# [30] = Cytotoxicity against human SNB19 cells after 48 hrs by SRB assay; type: functional; details: SNB-19, 48 h; procedure, shortened: as §1
structure (smiles),measurement,setting,value
COc1cc(-c2n[nH]nc2-c2c[nH]c3ccccc23)cc(OC)c1OC,GI50,[1],43 nM
same,GI50,MCF7,29 nM
same,GI50,SK-MEL-5,43 nM
same,GI50,[2],41 nM
same,GI50,[3],35 nM
same,GI50,NCI-H522,21 nM
same,GI50,[4],87 nM
same,GI50,[5],1160 nM
same,GI50,[6],440 nM
same,GI50,[7],46 nM
same,GI50,[8],71 nM
same,GI50,U-251,59 nM
same,GI50,A498,35 nM
same,GI50,KM12,45 nM
same,GI50,SN12C,1390 nM
same,GI50,[9],1390 nM
same,GI50,[10],90 nM
same,GI50,NCI-H23,270 nM
same,GI50,[11],164 nM
same,GI50,[12],13.9 µM
same,GI50,K562,53 nM
same,GI50,[13],34 nM
same,GI50,ACHN,43 nM
same,GI50,SK-MEL-28,112 nM
same,GI50,MDA-MB-435,14 nM
same,IC50,Tubulin,18.5 µM
same,GI50,HT-29,33 nM
same,GI50,[14],34 nM
same,GI50,[15],90 nM
same,GI50,[16],71 nM
same,GI50,[17],42 nM
same,GI50,SK-MEL-2,30 nM
same,GI50,[18],42 nM
same,GI50,[19],1160 nM
same,GI50,786-0,35 nM
same,GI50,[20],44 nM
same,GI50,[21],160 nM
same,GI50,M14,36 nM
same,GI50,NCI-H226,390 nM
same,GI50,T47D,48 nM
same,GI50,[22],33 nM
same,GI50,SR,90 nM
same,GI50,[23],31 nM
same,GI50,[24],381 nM
same,GI50,MDA-MB-468,42 nM
same,GI50,MDA-MB-231,89 nM
same,GI50,CCRF-CEM,48 nM
same,GI50,[25],30 nM
same,GI50,NCI-H460,42 nM
same,GI50,[26],28 nM
same,GI50,[27],32 nM
same,GI50,[28],44 nM
same,GI50,[29],43 nM
same,GI50,A549,90 nM
same,GI50,[30],61 nM
